Results gathered from unrelated publications.
Each line is one published result; the experiments were not run side by side.
Cell line: MDA-MB-231
Observed: cell growth or viability

Cc1ccc(S(=O)(=O)n2cc(/C=N/NC(=O)c3ccco3)c3ccccc32)cc1  IC50 (MTT; 48 h): 29.6 µM
Cc1cc(NS(=O)(=O)c2ccc(NC(=O)/C(C#N)=C/c3ccc(N4CCCCC4)cc3)cc2)no1  IC50 (MTT; 48 h): 20 µM
COc1cc([C@@H]2c3cc4c(cc3[C@@H](O[C@@H]3O[C@@H]5CO[C@@H](C)O[C@H]5[C@H](O)[C@H]3O)[C@H]3COC(=O)[C@H]23)OCO4)cc(OC)c1O  IC50 (ATP luminescence; 48 h): 2.15 µM
COc1ccc(NC(=S)N/N=C/c2cccc3cc4ccccc4nc23)cc1  IC50 (MTT; 48 h): > 50 µM
Cc1ccc(S(=O)(=O)n2cc(/C=N/NC(=O)c3ccc(C)c(F)c3)c3ccccc32)cc1  IC50 (MTT; 48 h): 21.3 µM
CCCNC(=S)N/N=C/c1cccc2cc3ccccc3nc12  IC50 (MTT; 48 h): > 50 µM
CC(C)[C@@H]1NC(=O)[C@H](Cc2c[nH]cn2)NC1=O  IC50 (SRB): > 15 µM
COc1cc([C@@H]2c3cc4c(cc3[C@@H](O[C@@H]3O[C@@H]5CO[C@@H](C)O[C@H]5[C@H](O)[C@H]3O)[C@H]3COC(=O)[C@H]23)OCO4)cc(OC)c1O  IC50 (SRB; 72 h): 3.3 µM
C[C@H]1[C@H](C)CC[C@]2(C)CC[C@]3(C)C(=CC(=O)[C@@H]4[C@@]5(C)CC[C@@H](O)[C@](C)(C(=O)NCc6cn(-c7ccccc7C(F)(F)F)nn6)[C@@H]5CC[C@]43C)[C@H]12  IC50 (MTT; 24 h): 69.9 µM
Nc1nc2cc(CC[C@H]3C[C@@H](n4ccc5c(N)ncnc54)[C@H](O)[C@@H]3O)ccc2cc1Br  IC50 (CCK-8; 72 h): > 100 µM
CC(=O)O[C@@]12CO[C@@H]1C[C@H](O)[C@@]1(C)C(=O)[C@H](O)C3=C(C)[C@@H](OC(=O)[C@H](O)[C@@H](NC(=O)OC(C)(C)C)c4ccccc4)C[C@@](O)([C@@H](OC(=O)c4ccccc4)[C@H]21)C3(C)C  IC50 (MTT; 24 h): > 50 µg/mL
O=C(Nc1ccc(Oc2nc3ccccc3n3cnnc23)cc1)Nc1cccc(Cl)c1  IC50 (MTT; 24 h): 33.6 µM
COc1cccc2c1C(=O)c1c(O)c3c(c(O)c1C2=O)C[C@@](O)(C(=O)CO)C[C@@H]3O[C@H]1C[C@H](N)[C@H](O)[C@H](C)O1  IC50 (SRB): 0.18 µM
CC1CCC(C(C)C)C(OC2=C(Cl)C(=O)c3ccccc3C2=O)C1 (stereo not shown)  IC50 (MTT; 24 h): 5 µg/mL
COc1ccccc1/C=N/N=C1\C(=O)Nc2ccccc21  IC50 (MTT; 24 h): 41.2 µg/mL
Cc1ccc(S(=O)(=O)n2cc(/C=N/NC(=O)c3ccccc3)c3ccccc32)cc1  IC50 (MTT; 48 h): 24.1 µM
COc1cc([C@@H]2c3cc4c(cc3[C@@H](O[C@@H]3O[C@@H]5CO[C@@H](C)O[C@H]5[C@H](O)[C@H]3O)[C@H]3COC(=O)[C@H]23)OCO4)cc(OC)c1O  IC50 (MTT; 48 h): 21.2 µM
CO[C@H]1[C@H](O[C@H]([C@H]2O[C@@H](n3ccc(=O)[nH]c3=O)[C@H](O)[C@@H]2O)[C@H](NCCCNC(=O)[C@@H](NC(=O)[C@@H](NC(=O)N[C@H](C(=O)O)C(C)C)[C@@H]2CCN=C(N)N2)[C@@H](O)C(C)C)C(=O)O)O[C@H](CN)[C@H]1O  IC50 (WST-1): > 35 µM
C[C@H]1[C@H](C)CC[C@]2(C(=O)O)CC[C@]3(C)C(=CC[C@@H]4[C@@]5(C)CC[C@H](O)C(C)(C)[C@@H]5CC[C@]43C)[C@H]12  IC50 (MTT; 24 h): 15 µM
C[C@H]1[C@H](C)CC[C@]2(C)CC[C@]3(C)C(=CC(=O)[C@@H]4[C@@]5(C)CC[C@@H](O)[C@](C)(C(=O)NCc6cn(-c7ccccc7)nn6)[C@@H]5CC[C@]43C)[C@H]12  IC50 (MTT; 24 h): 103 µM
CN1CCc2c(c3ccccc3n2Cc2ccc(C(=O)NO)cc2)C1  IC50 (CCK-8; 48 h): 24.7 µM
CCCc1cc2cc(-n3nc(C)c4c3CC(C)(C)CC4=O)cc(N3CCC(O)CC3)c2c(=O)[nH]1  IC50 (MTS): 3.82 µM
O=C(Nc1ccc(Cl)cc1)Nc1ccc(Oc2nc3ccccc3n3cnnc23)cc1  IC50 (MTT; 24 h): > 68 µM
O=[N+]([O-])c1ccc(NC(=S)N/N=C/c2cccc3cc4ccccc4nc23)cc1  IC50 (MTT; 48 h): > 50 µM
COc1ccc(C(=O)N/N=C/c2cn(S(=O)(=O)c3ccc(C)cc3)c3ccccc23)cc1  IC50 (MTT; 48 h): 34.4 µM
COc1ccc(-n2cc(CNC(=O)[C@@]3(C)[C@H](O)CC[C@@]4(C)[C@H]3CC[C@]3(C)[C@@H]4C(=O)C=C4[C@@H]5[C@@H](C)[C@H](C)CC[C@]5(C)CC[C@]43C)nn2)cc1  IC50 (MTT; 24 h): 76.6 µM
Nc1ccn([C@@H]2O[C@H](CO)[C@@H](O)C2(F)F)c(=O)n1  IC50 (MTT; 48 h): 4.07 µg/mL
Fc1ccc(NC(=S)N/N=C/c2cccc3cc4ccccc4nc23)cc1  IC50 (MTT; 48 h): > 50 µM
C[C@H]1[C@H](C)CC[C@]2(C)CC[C@]3(C)C(=CC(=O)[C@@H]4[C@@]5(C)CC[C@@H](O)[C@](C)(C(=O)NCc6cn(-c7ccc(Br)cc7)nn6)[C@@H]5CC[C@]43C)[C@H]12  IC50 (MTT; 24 h): 72.5 µM
Cc1cc(NS(=O)(=O)c2ccc(NC(=O)/C(C#N)=C/c3cccnc3)cc2)no1  IC50 (MTT; 48 h): 184 µM
O=C1Nc2ccccc2/C1=N/N=C/c1cccc([N+](=O)[O-])c1  IC50 (MTT; 24 h): 38.3 µg/mL
Cc1ccc(S(=O)(=O)n2cc(/C=N/NC(=O)c3cc4ccccc4cc3O)c3ccccc32)cc1  IC50 (MTT; 48 h): 16.4 µM
C=CCn1c(=O)c2cnc(Nc3ccc(N4CCN(C)CC4)cc3)nc2n1-c1ccc2c(n1)[C@@](O)(CC)CC2  IC50 (ATP luminescence; 72 h): 0.627 µM
Cc1ccc(S(=O)(=O)n2cc(/C=N/NC(=O)Cc3ccc(F)cc3F)c3ccccc32)cc1  IC50 (MTT; 48 h): 26.4 µM
C[C@H]1[C@H](C)CC[C@]2(C)CC[C@]3(C)C(=CC(=O)[C@@H]4[C@@]5(C)CC[C@@H](O)[C@](C)(C(=O)NCc6cn(-c7cccc(C(F)(F)F)c7)nn6)[C@@H]5CC[C@]43C)[C@H]12  IC50 (MTT; 24 h): 70.4 µM
Cc1ccc(S(=O)(=O)n2cc(/C=N/NC(=O)c3ccc(Br)cc3)c3ccccc32)cc1  IC50 (MTT; 48 h): 22.4 µM
Cc1cc(NS(=O)(=O)c2ccc(NC(=O)/C(C#N)=C/c3ccncc3)cc2)no1  IC50 (MTT; 48 h): 116 µM
